From paper PMC6350648 (Drug Design, Development and Therapy, 2019) come the findings set out here.

The test system of data set [1] is Staphylococcus aureus (NCTC10788). Nature of the data set: MIC/MBC broth-dilution assay. It counts as cell-based. The settings on record: S. aureus NCTC10788, MHB pH 7.4, 512 to 1 µM twofold, 1% DMSO. A digest of the protocol: (§1)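 Broth dilution was run in Mueller Hinton Broth, pH 7.4, with peptide at final 512 to 1 µM in twofold steps. Peptide stocks were in DMSO, giving final 1% (v/v) DMSO, also used alone as vehicle control. Controls were culture without peptide for growth and fresh MHB as blank. Positive controls were 5 mg/L vancomycin (S. aureus, MRSA, E. faecalis) and 5 mg/L amphotericin B (C. albicans). Five independent experiments were run.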

Data set [2] relates to Escherichia coli (NCTC10418). Nature of the data set: MIC/MBC broth-dilution assay. Type of data set: cell-based. The settings on record: E. coli NCTC10418, MHB pH 7.4, 512 to 1 µM twofold, 1% DMSO. The essentials: as §1
In data set [3] the test system is Candida albicans (NCYC1467). Put plainly: MIC/MBC broth-dilution assay. It counts as cell-based. The settings on record: C. albicans NCYC1467, MHB pH 7.4, 512 to 1 µM twofold, 1% DMSO. The essentials:
as §1

Data set [4] concerns methicillin-resistant S. aureus (MRSA) (NCTC12493). Put plainly: MIC/MBC broth-dilution assay. Type of data set: cell-based, Staphylococcus aureus. The settings on record: MHB pH 7.4, 512 to 1 µM twofold, 1% DMSO. A digest of the protocol:
as §1

Data set [5] has as its system Enterococcus faecalis (NCTC12697). Nature of the data set: MIC/MBC broth-dilution assay. Type of data set: cell-based. The settings on record: E. faecalis NCTC12697, MHB pH 7.4, 512 to 1 µM twofold, 1% DMSO. The essentials: as §1
A further data set has as its system horse erythrocytes. Nature of the data set: Hemolysis assay. Type of data set: cell-based. The settings on record: peptides in PBS, 512 to 1 µM, 1% Triton-X100 = 100%. A digest of the protocol: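 Horse erythrocytes were exposed to peptide in PBS at 512 to 1 µM. Erythrocytes in PBS defined 0% hemolysis and 1% (v/v) Triton X-100 defined 100%. HC50 (µM) was the concentration giving half-maximal hemolysis. Values are the mean with standard error from five independent experiments.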

A further data set concerns MDA-MB-435S cells. Nature of the data set: MTT assay. It counts as cell-based, human. The settings on record: MB435s (MDA-MB-435S); peptides in serum-free medium. The essentials:
(§2)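 For MTT viability, MDA-MB-435S, U251MG, HCT116 and MCF-7 were grown in DMEM, and NCI-H157 and PC-3 in RPMI 1640. All media had 10% FBS and 1% penicillin–streptomycin. Peptides were diluted in serum-free medium. Untreated cells defined 100% viability, and LD50 was the median lethal dose. Values are the mean with standard error from five independent experiments.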
Background: Tetrazolium dyes change colour on reduction, which living cells bring about.

The subject of a further data set is NCI-H157 cells. Put plainly: MTT assay. Type of data set: cell-based, human. The settings on record: peptides in serum-free medium. The essentials:
as §2

A further data set deals with PC-3 cells. Nature of the data set: MTT assay. The settings on record: peptides in serum-free medium. Type of data set: cell-based, human. The essentials:
as §2

A further data set deals with U251MG cells. Put plainly: MTT assay. It counts as cell-based, human. The settings on record: peptides in serum-free medium. The essentials:
as §2

Another data set deals with HCT116 cells. Nature of the data set: MTT assay. The settings on record: peptides in serum-free medium. It counts as cell-based, human. A digest of the protocol: as §2
The test system of data set [6] is MCF-7 cells. Nature of the data set: MTT assay. It counts as cell-based, human. The settings on record: peptides in serum-free medium. A digest of the protocol:
as §2

Data set [7] deals with MCF-7 cells. It counts as cell-based, human. The settings on record: MCF-7, 10 µM peptide; 100% = 1% TritonX-100; five replicates.
Data set [8] has as its system selected human cancer cell lines. Nature of the data set: MTT assay, all cancer cell lines examined. Type of data set: cell-based. The settings on record: all six cancer cell lines. The essentials: as §2

No end group written: not given here.

The MIC is the lowest concentration that inhibits growth of the organism. For the substance FLSLIPKAISAISALINHF-NH2 [PSPHa3], the MBC in [1] is 2 µM; in data set [2], over 512 µM; in [3], 4 µM; in [4] it was 32 µM; in data set [5], 32 µM. Also, the MIC is 2 µM in data set [1]; over 512 µM in data set [2]; 4 µM in data set [3]; 32 µM in data set [4]; 32 µM in data set [5]. In the data set with horse erythrocytes, the “HC50 of hemolysis on erythrocytes” value was determined as 9.266 µM. Further, the “LD50 of MTT assays” value in the data set with MDA-MB-435S cells is on record as 3.994 µM; with NCI-H157 cells it was 2.865 µM; in the data set on PC-3 cells, 9.164 µM; in the data set on U251MG cells, 10.85 µM; in the data set with HCT116 cells, 11.71 µM; with MCF-7 cells [6], 10.48 µM.
Turning to “FLSLIPAAISAVSALANHF-NH2 [PSPHa, Phylloseptin-PHa]”, the MBC is 16 µM in data set [1]; over 512 µM in [2]; 32 µM in data set [3]; 128 µM in [4]; over 512 µM in data set [5]. The MIC is 8 µM in data set [1]; over 512 µM in data set [2]; 32 µM in data set [3]; 64 µM in data set [4]; over 512 µM in data set [5]. Also, in the data set on horse erythrocytes, the “HC50 of hemolysis on erythrocytes” value is listed as 52.17 µM. The “LD50 of MTT assays” value is on record as 28.48 µM with MDA-MB-435S cells; 37.61 µM with NCI-H157 cells; 37.96 µM in the data set on PC-3 cells; 34.67 µM in the data set with U251MG cells; 36.64 µM with HCT116 cells; 24.05 µM in the data set on MCF-7 cells [6]. Besides, the LDH release entry in the data set on MCF-7 cells [7] was “not as potent as PSPHa2–5”.
On to FLSLIPKAISAVSALANHF-NH2 [PSPHa1], for which the MBC in data set [1] came out at 8 µM; in data set [2], 128 µM; in [3] it was 32 µM; in data set [4], 32 µM; in data set [5], 32 µM. In addition, the MIC in data set [1] was 8 µM; in [2] it was 128 µM; in [3], 16 µM; in [4] it was 16 µM; in data set [5], 32 µM. In addition, the “HC50 of hemolysis on erythrocytes” value in the data set with horse erythrocytes turned out to be 197.7 µM. In addition, the “LD50 of MTT assays” value in the data set with MDA-MB-435S cells was found to be 32.41 µM; in the data set with NCI-H157 cells it was 41.73 µM; in the data set with PC-3 cells, 32.89 µM; with U251MG cells, 33.65 µM; with HCT116 cells, 35.16 µM; with MCF-7 cells [6], 45.69 µM. Moreover, the LDH release result in the data set with MCF-7 cells [7] is on record as “lowest degree of LDH release”.
For FLSLIPKIISAISALINHF-NH2 [PSPHa4], the MBC in data set [1] is 2 µM; in data set [2], over 512 µM; in data set [3], 128 µM; in [4] it was 256 µM; in [5], 64 µM. For the same substance, the MIC in [1] was 2 µM; in data set [2], over 512 µM; in data set [3], 32 µM; in [4] it was 128 µM; in data set [5], 32 µM. Also, in the data set on horse erythrocytes, the “HC50 of hemolysis on erythrocytes” value is reported as 2.766 µM. The “LD50 of MTT assays” value was 4.802 µM in the data set on MDA-MB-435S cells; 2.265 µM in the data set on NCI-H157 cells; 9.35 µM with PC-3 cells; 9.547 µM in the data set with U251MG cells; 6.779 µM in the data set on HCT116 cells; 15.01 µM in the data set on MCF-7 cells [6].
On to FLSLIPKAISAISALANHF-NH2 [PSPHa2], for which the MBC in [1] was 4 µM; in data set [2] it was 128 µM; in data set [3], 16 µM; in data set [4], 32 µM; in [5], 64 µM. Moreover, the MIC came out at 4 µM in data set [1]; 64 µM in data set [2]; 8 µM in data set [3]; 16 µM in data set [4]; 64 µM in data set [5]. Moreover, in the data set with horse erythrocytes, the “HC50 of hemolysis on erythrocytes” value stood at 34.86 µM. Moreover, the “LD50 of MTT assays” value was 19.56 µM in the data set on MDA-MB-435S cells; 35.34 µM in the data set with NCI-H157 cells; 35.11 µM in the data set on PC-3 cells; 36.46 µM in the data set with U251MG cells; 37.4 µM in the data set with HCT116 cells; 26.49 µM in the data set with MCF-7 cells [6].
For FLSLIPKIISAISALIKHF-NH2 [PSPHa5], the MBC in [1] was 2 µM; in [2], over 512 µM; in data set [3], 128 µM; in data set [4], 128 µM; in data set [5] it was 32 µM. For the same substance, the MIC in [1] was 2 µM; in [2], over 512 µM; in data set [3], 32 µM; in [4], 64 µM; in data set [5] it was 16 µM. In addition, in the data set on horse erythrocytes, the “HC50 of hemolysis on erythrocytes” value worked out at 1.074 µM. Besides, the “LD50 of MTT assays” value in the data set with MDA-MB-435S cells turned out to be 3.553 µM; in the data set with NCI-H157 cells, 3.614 µM; in the data set on PC-3 cells, 4.256 µM; with U251MG cells it was 4.059 µM; in the data set with HCT116 cells it was 4.421 µM; with MCF-7 cells [6], 3.753 µM. The “LD50 (MTT) for all the cell lines examined” value in data set [8] was under 5 µM.
